Here are results for 13 molecules from ChEMBL document CHEMBL1125157, “Synthesis and biological evaluation of 14-alkoxymorphinans. 3. Extensive study on cyprodime-related compounds” (J Med Chem, 1990).

The target of assay [1] is Mu-type opioid receptor (Mus musculus) (UniProt P42866). Description: Antagonistic activity (Ke) against nor-morphine and Opioid receptor mu 1 of mouse vas deferens assay. The assay is classed as functional, tissue-based. Put shortly: (§1)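 Mouse vas deferens antagonism was measured against normorphine (μ), ethylketocyclazocine (κ) or DADLE (δ in this tissue). Ke = [antagonist]/(DR − 1), where DR is the ratio of equiactive agonist concentrations with and without antagonist. Antagonist concentrations were chosen to give a dose ratio between 3 and 10 against the relevant agonist.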
Sequence of Mu-type opioid receptor (Mus musculus) (P42866 whole entry): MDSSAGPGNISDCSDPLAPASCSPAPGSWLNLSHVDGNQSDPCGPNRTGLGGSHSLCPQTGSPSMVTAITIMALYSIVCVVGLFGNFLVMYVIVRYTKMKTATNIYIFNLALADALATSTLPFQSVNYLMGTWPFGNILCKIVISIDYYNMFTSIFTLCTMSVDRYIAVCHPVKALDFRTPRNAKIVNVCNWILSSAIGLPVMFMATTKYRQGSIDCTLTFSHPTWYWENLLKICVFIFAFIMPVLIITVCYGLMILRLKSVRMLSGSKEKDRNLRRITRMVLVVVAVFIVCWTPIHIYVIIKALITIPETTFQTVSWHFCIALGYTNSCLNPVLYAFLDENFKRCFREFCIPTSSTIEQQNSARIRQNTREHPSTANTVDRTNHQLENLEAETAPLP

Assay [2] has as its target Mu-type opioid receptor (Homo sapiens) (UniProt P35372). Description: Agonist potency against mu opioid receptor expressed as the ratio of the ED40 concentrations of the normorphine and compound in guinea pig ileum; NA= No agonist activity detected. It counts as functional, tissue-based. Put shortly: (§2)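 Agonist activity tested on electrically stimulated isolated tissue twitch (mouse vas deferens and guinea pig ileum). ED40 is the concentration giving 40% inhibition of twitch height. Potency is given as the ratio of the ED40 of the reference agonist (normorphine, ethylketocyclazocine or DADLE) to that of the test compound. TS marks a curve too shallow to reach 40% inhibition. NA means no agonist activity was detected.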

Assay [3] deals with T1, Opioid receptors; mu & delta (Homo sapiens) (UniProt P41143+P35372). Kind of assay: Selectivity ratio was determined using the Ke value of Opioid receptor delta 1 to that of Opioid receptor mu 1. Summed up:
(§3)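 Selectivity is the ratio of Ke values from mouse vas deferens antagonism, with Ke = [antagonist]/(DR − 1). DADLE gave the δ value, ethylketocyclazocine the κ value and normorphine the μ value. Antagonist concentrations gave a dose ratio of 3–10.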

In assay [4] the target is Opioid receptors; mu & kappa (Homo sapiens) (UniProt P41145+P35372). Kind of assay: Selectivity ratio was determined using the Ke value of kappa receptor to that of mu receptor. Put shortly:
as §3

For assay [5], the target named is Mu-type opioid receptor (Homo sapiens) (UniProt P35372). Kind of assay: Agonist potency against mu opioid receptor expressed as the ratio of the ED40 concentrations of the ethylketocyclazocin and compound in guinea pig ileum. It counts as functional, tissue-based. Summed up:
as §2

In assay [6] the target is Kappa-type opioid receptor (Mus musculus) (UniProt P33534). Description: Antagonistic activity (Ke) at Opioid receptor kappa 1 was determined against ethylketocyclazocine in the mouse vas deferens (MVD). The assay is classed as functional, tissue-based. Summed up: as §1
Sequence of Kappa-type opioid receptor (Mus musculus) (P33534 whole entry): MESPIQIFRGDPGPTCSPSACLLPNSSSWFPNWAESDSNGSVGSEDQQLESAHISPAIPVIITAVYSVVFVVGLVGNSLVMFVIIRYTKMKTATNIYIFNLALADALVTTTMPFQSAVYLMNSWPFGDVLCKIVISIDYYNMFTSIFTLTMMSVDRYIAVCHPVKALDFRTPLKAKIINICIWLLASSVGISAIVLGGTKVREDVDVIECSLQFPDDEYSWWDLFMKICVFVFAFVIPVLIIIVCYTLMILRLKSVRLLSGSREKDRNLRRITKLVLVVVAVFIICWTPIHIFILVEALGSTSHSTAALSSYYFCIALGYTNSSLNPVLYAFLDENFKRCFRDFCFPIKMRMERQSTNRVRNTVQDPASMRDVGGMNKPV
Assay [7] deals with Delta-type opioid receptor (Mus musculus) (UniProt P32300). Kind of assay: Antagonistic activity (Ke) at Opioid receptor delta 1 was determined against DADLE in the mouse vas deferens (MVD). It counts as functional, tissue-based. Summed up: as §1
Sequence of Delta-type opioid receptor (Mus musculus) (P32300 whole entry): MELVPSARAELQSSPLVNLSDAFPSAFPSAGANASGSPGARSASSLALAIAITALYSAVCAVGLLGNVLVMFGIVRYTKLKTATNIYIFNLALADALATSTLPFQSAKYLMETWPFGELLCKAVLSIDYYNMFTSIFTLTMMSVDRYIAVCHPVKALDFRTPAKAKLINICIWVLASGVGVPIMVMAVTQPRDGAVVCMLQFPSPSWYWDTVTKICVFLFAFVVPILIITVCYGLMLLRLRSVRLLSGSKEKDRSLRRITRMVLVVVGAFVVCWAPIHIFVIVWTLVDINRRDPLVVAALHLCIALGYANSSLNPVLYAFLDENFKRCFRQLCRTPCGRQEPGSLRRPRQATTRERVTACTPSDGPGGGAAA
Assay [8] concerns the target Mu-type opioid receptor (Homo sapiens) (UniProt P35372). Kind of assay: Agonist potency against mu opioid receptor expressed as the ratio of the ED40 concentrations of the DADLE and compound in guinea pig ileum; NA= No agonist activity detected. It counts as functional, tissue-based. Put shortly: as §2
Assay [9] has the same target. Description: Agonist potency against mu opioid receptor expressed as the ratio of the ED40 concentrations of the normorphine and compound in guinea pig ileum; TS= Too shallow to estimate ED40. It counts as functional, tissue-based. Put shortly: as §2
The target of assay [10] is Delta-type opioid receptor (Mus musculus) (UniProt P32300). Description: Antagonistic activity (Ke) at Opioid receptor delta 1 was determined against DADLE in the mouse vas deferens (MVD) method. The assay is classed as functional, tissue-based. Put shortly:
as §1

Assay [11] has as its target Mu-type opioid receptor (Cavia porcellus) (UniProt P97266). Kind of assay: Agonist potency against Opioid receptor mu 1 expressed as the ratio of the ED40 concentrations of the DADLE and compound in guinea pig ileum […]. The assay is classed as functional, tissue-based. Put shortly:
as §2

Assay [12] deals with Mu-type opioid receptor (Mus musculus) (UniProt P42866). Description: Agonist potency against Opioid receptor mu 1 expressed as the ratio of the ED40 concentrations of the normorphine and compound in guinea pig ileum. The assay is classed as functional, tissue-based. Summed up:
as §2

Assay [13] deals with Mu-type opioid receptor (Cavia porcellus) (UniProt P97266). Description: Agonist potency against Opioid receptor mu 1 expressed as the ratio of the ED40 concentrations of the ethylketocyclazocin and compound in guinea pig ileum. The assay is classed as functional, tissue-based. Summed up:
as §2

For assay [14], the target named is Mu-type opioid receptor (Homo sapiens) (UniProt P35372). Description: Agonist potency against mu opioid receptor expressed as the ratio of the ED40 concentrations of the DADLE and compound in guinea pig ileum. The assay is classed as functional, tissue-based. Put shortly:
as §2

The target is the same in assay [15]. Description: Agonist potency against mu opioid receptor expressed as the ratio of the ED40 concentrations of the ethylketocyclazocin and compound in guinea pig ileum TS= Too shallow to estimate ED40. It counts as functional, tissue-based. Summed up:
as §2

The target of assay [16] is Mu-type opioid receptor (Mus musculus) (UniProt P42866). Kind of assay: (§4) Agonist potency against Opioid receptor mu 1 expressed as the ratio of the ED40 concentrations of the normorphine and compound in guinea pig ileum; NA= No agonist activity detected. It counts as functional, tissue-based. Put shortly: as §2
The target of assay [17] is Mu-type opioid receptor (Cavia porcellus) (UniProt P97266). Described as §4. The assay is classed as functional, tissue-based. Summed up: as §2
Sequence of Mu-type opioid receptor (Cavia porcellus) (P97266 whole entry): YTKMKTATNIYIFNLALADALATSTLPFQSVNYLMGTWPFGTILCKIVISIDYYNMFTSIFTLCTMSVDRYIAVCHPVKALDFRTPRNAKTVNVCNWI
The target of assay [18] is T1, Opioid receptors; mu & delta (Homo sapiens). Description: Selectivity ratio was determined using the Ke value of Opioid receptor delta 1 to that of mu receptor. Summed up: as §3
The target of assay [19] is Mu-type opioid receptor (Cavia porcellus) (UniProt P97266). Description: Agonist potency against Opioid receptor mu 1 expressed as the ratio of the ED40 concentrations of the ethylketocyclazocin and compound in guinea pig ileum TS= Too shallow to estimate ED40. It counts as functional, tissue-based. Summed up:
as §2

Molecules are shown by their SMILES. Calls of active or inactive are those of the source. The rule behind the calls is not given here.

Sequence of Mu-type opioid receptor (Homo sapiens) (P35372 whole entry): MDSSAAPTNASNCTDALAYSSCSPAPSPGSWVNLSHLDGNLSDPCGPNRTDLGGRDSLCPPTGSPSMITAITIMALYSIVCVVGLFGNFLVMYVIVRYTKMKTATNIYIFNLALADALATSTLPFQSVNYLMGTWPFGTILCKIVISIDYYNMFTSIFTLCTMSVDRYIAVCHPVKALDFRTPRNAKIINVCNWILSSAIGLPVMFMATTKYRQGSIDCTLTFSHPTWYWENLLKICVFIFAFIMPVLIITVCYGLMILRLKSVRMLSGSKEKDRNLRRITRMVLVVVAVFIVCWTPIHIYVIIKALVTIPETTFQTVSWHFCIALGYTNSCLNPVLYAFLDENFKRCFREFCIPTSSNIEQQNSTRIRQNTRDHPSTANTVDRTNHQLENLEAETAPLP
T1 sequence (P35372 whole entry, looked up): as the sequence (P35372 whole entry) above
T1 sequence (P41143 whole entry, looked up): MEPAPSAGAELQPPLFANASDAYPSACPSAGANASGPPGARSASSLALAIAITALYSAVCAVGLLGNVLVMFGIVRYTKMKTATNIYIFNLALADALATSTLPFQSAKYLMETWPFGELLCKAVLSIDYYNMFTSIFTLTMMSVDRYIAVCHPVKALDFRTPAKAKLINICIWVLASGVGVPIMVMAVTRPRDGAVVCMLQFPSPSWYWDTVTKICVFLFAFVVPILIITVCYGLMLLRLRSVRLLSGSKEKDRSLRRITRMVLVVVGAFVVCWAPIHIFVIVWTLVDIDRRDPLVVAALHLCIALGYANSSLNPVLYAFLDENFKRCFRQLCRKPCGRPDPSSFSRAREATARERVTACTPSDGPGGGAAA
Sequence of Opioid receptors; mu & kappa (Homo sapiens) (P35372 whole entry, looked up): as the sequence (P35372 whole entry) above
Sequence of Opioid receptors; mu & kappa (Homo sapiens) (P41145 whole entry, looked up): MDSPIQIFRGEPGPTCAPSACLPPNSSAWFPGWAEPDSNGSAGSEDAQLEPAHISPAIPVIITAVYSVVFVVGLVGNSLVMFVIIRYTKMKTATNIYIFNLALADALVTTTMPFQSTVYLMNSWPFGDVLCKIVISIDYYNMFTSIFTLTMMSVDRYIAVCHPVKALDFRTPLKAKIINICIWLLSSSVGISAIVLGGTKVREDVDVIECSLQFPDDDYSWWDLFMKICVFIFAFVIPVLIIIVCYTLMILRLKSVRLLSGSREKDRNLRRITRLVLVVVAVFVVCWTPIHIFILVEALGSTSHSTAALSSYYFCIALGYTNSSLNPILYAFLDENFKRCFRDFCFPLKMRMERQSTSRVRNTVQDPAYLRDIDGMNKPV

Turning to `C=CCN1CC[C@]23CC(=O)CC[C@@]2(OCC)[C@H]1Cc1cccc(OC)c13`, the results for the Ke in [1], in assay [6] and in [7] were 81 nM, 2560 nM and 3740 nM, respectively. For the same molecule, the Ratio entry in [2] and in assay [8] was “inactive” each time. For the same molecule, the Selectivity ratio in assay [3] was found to be 46; in [4], 32. Further, the Ratio in [5] amounted to 0.0004.
On to `CCO[C@@]12CCC(=O)C[C@@]13CCN(CC1CC1)[C@@H]2Cc1ccc(OC)c(OC)c13`, for which the Ke in [1] is 46 nM; in [6], 5300 nM; in assay [7], 1540 nM. Moreover, the Selectivity ratio in assay [3] stood at 33; in assay [4] it was 115. In addition, in [5], the Ratio amounted to 0.0015. In addition, the Ratio result in assay [9] and in assay [8] was “inactive” in each case.
Regarding `C=CCN1CC[C@]23CC(=O)CC[C@@]2(OC)[C@H]1Cc1cccc(OC)c13`, the values for the Ke in assay [1], in [10] and in assay [6] were 230 nM, 6.45 µM and 6040 nM, respectively.
In the same order, the values of `CCCCOc1cccc2c1[C@]13CCN(CC4CC4)[C@H](C2)[C@]1(OC)CCC(=O)C3` are 21 nM, 2.05 µM and 811 nM.
In the case of `CO[C@@]12CCC(=O)C[C@@]13CCN(CC1CC1)[C@@H]2Cc1ccccc13`, the Ratio in [11] was determined as 0.004; in [12] it was 0.0004; in [13], 0.0008.
Regarding `C=CCN1CC[C@]23CC(=O)CC[C@@]2(OCC)[C@H]1Cc1ccc(OC)c(OC)c13`, the Ke was determined as 184 nM in assay [1], 6190 nM in assay [6] and 665 nM in [7]. Besides, the Ratio in assay [14] was 1; in assay [5], 0.001. The Selectivity ratio worked out at 3.6 in assay [3] and 34 in assay [4].
`CCO[C@@]12CCC(=O)C[C@@]13CCN(CC1CC1)[C@@H]2Cc1cccc(OC)c13`: the values for the Ke in assay [1], in assay [6] and in assay [7] were 21.7 nM, 1130 nM and 2130 nM, respectively. Further, the Ratio result in assay [2] and in assay [8] was “inactive” in each case. Also, the Selectivity ratio in assay [3] came to 98; in assay [4], 52. Besides, in assay [5], the Ratio was 0.0014.
With `COc1ccc2c(c1OC)[C@]13CCN(CC4CC4)[C@H](C2)[C@]1(OC)CCC(=O)C3`, the Ke was found to be 120 nM in assay [1], 0.744 µM in assay [10] and 2100 nM in [6]. Moreover, the Ratio result in assay [2], in assay [15] and in assay [8] was “inactive” throughout.
For the molecule `CO[C@@]12CCC(=O)C[C@@]13CCN(CC1CC1)[C@@H]2Cc1cccc(OC(C)C)c13`, the Ke in [1] turned out to be 108 nM; in [6], 2410 nM; in assay [7] it was 11300 nM. Also, the Selectivity ratio in [3] was 105; in assay [4] it was 22. Moreover, the Ratio entry in assay [8] was “inactive”.
Take `CO[C@@]12CCC(=O)C[C@@]13CCN(CC1CC1)[C@@H]2Cc1cccc(O)c13`: the Ratio in assay [16] is 0.001; in assay [13] it was 0.0007. The Ratio result in [17] is “inactive”.
Take `CO[C@@]12CCC(=O)[C@@H]3Oc4cccc5c4C31CCN(CC1CC1)[C@@H]2C5`: the Ke in [1] was determined as 168 nM; in assay [10] it was 4.03 µM; in assay [6], 648 nM. Also, the Selectivity ratio in [18] was determined as 24.
As for `COc1cccc2c1[C@]13CCN(CC4CC4)[C@H](C2)[C@]1(OC)CCC(=O)C3`, the Selectivity ratio in assay [3] was found to be 110; in assay [4] it was 28.
In the case of `C=CCN1CC[C@]23CC(=O)CC[C@@]2(OC)[C@H]1Cc1ccc(OC)c(OC)c13`, the Ke was 118 nM in [1], 3900 nM in [6] and 179 nM in assay [7]. The Ratio entry in assay [2], in assay [19] and in assay [8] was “inactive” in each case.
